Three compounds from ChEMBL document CHEMBL1143844, “Biochemical studies on the mechanism of human immunodeficiency virus type 1 reverse transcriptase resistance to 1-(beta-D-dioxolane)thymine triphosphate” (Antimicrob Agents Chemother, 2007) can be followed below.

Experiment [1] concerns the target T1, Human immunodeficiency virus type 1 reverse transcriptase (Human immunodeficiency virus 1, UniProt Q72547). Put plainly: Inhibition of HIV1 pNL4-3 reverse transcriptase wild type pNL4-3 by heteropolymeric DNA polymerase assay. In short, it runs like this:
(§1)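 Heteropolymeric assay without ATP: plate-bound 18-mer DNA primer (~110 nM) with 50-mer 5′-A12-(GTCA)5 template (190 nM). dATP, dGTP, dCTP and BrdUTP at 1.0 μM each, in HEPES 50 mM pH 7.3, MgCl2 10 mM. RT 30–100 pM, 33°C for 180 min, then NaOH dehybridization and anti-BrdU-AP tracer read at 405 nm. IC50 from seven triphosphate concentrations; two to four runs in duplicate.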

A short description of experiment [2]: Inhibition of HIV1 HXB2 reverse transcriptase 41L/67N/70R/215Y/219Q mutant in presence of 5 mM ATP by heteropolymeric DNA polymerase assay.
Experiment [3] in a line: Inhibition of HIV1 reverse transcriptase 41L/67N/70R/210W/215Y mutant in presence of 20 uM dNTP by heteropolymeric DNA polymerase assay. More on the design: species or system Human immunodeficiency virus 1. Summed up: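 DNA polymerase assay with 5 mM ATP and purified HIV-1 RT (HXB2 background) on a plate-bound primer with a 5′-A12-(GTCA)5-3′ template. Each dNTP (dATP, dGTP, dCTP, BrdUTP) is set at either 1 μM or 20 μM. Incubation 180 min at 33°C, anti-BrdU-AP readout at 405 nm. IC50 from at least two experiments in duplicate. Fold change is relative to wild-type RT at the same dNTP level.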

The nature of experiment [4]: Inhibition of HIV1 reverse transcriptase 75I/77L/116Y/151M mutant by heteropolymeric DNA polymerase assay. Further details: species or system Human immunodeficiency virus 1. In short, it runs like this:
(§2)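 Purified p66/p51 HIV-1 RT, or p66 homodimer for 65R, at 30–100 pM (about 1.5–4.5 mU/well). Plate-bound 18-mer DNA primer on a 50-base 5′-A12-(GTCA)5-3′ DNA template. dATP, dGTP, dCTP and BrdUTP at 1.0 μM each, no ATP. Buffer: HEPES 50 mM pH 7.3, 10 mM MgCl2. Incubation 180 min at 33°C, NaOH dehybridization, anti-BrdU-AP tracer, A405. IC50 from seven inhibitor concentrations, at least two experiments in duplicate.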

Experiment [5] deals with T1, Human immunodeficiency virus type 1 reverse transcriptase. Put plainly: Inhibition of HIV1 LAI reverse transcriptase wild type in presence of 5 mM ATP by heteropolymeric DNA polymerase assay. Summed up:
(§3)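 Heteropolymeric DNA assay with 5 mM ATP added: immobilized 18-mer primer, 5′-A12-(GTCA)5 50-mer template, dATP/dGTP/dCTP/BrdUTP at 1.0 μM each, HEPES 50 mM pH 7.3, MgCl2 10 mM. RT 30–100 pM, incubated at 33°C for 180 min. NaOH strand separation, then anti-BrdU-AP detection at 405 nm. IC50 fitted from seven inhibitor concentrations; two to four runs in duplicate.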

A short description of experiment [6]: Inhibition of HIV1 reverse transcriptase 75I/77L/116Y/151M/184V mutant by heteropolymeric DNA polymerase assay. More on the design: species or system Human immunodeficiency virus 1. Summed up:
as §2

Experiment [7] in a line: Inhibition of HIV1 reverse transcriptase wild type HXB2(b) in presence of 5 mM ATP by heteropolymeric DNA polymerase assay. More on the design: species or system Human immunodeficiency virus 1. Summed up:
as §3

A short description of experiment [8]: Inhibition of HIV1 pNL4-3 reverse transcriptase 115F mutant by heteropolymeric DNA polymerase assay. Further details: species or system Human immunodeficiency virus 1. In short, it runs like this: as §2
Experiment [9] can be described thus: Inhibition of HIV1 reverse transcriptase 184V mutant by heteropolymeric DNA polymerase assay. Further details: species or system Human immunodeficiency virus 1. In short, it runs like this: as §2
A short description of experiment [10]: Inhibition of HIV1 LAI reverse transcriptase 65R mutant in presence of 5 mM ATP by heteropolymeric DNA polymerase assay. More on the design: species or system Human immunodeficiency virus 1. Summed up: (§4)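 Heteropolymeric DNA polymerase assay with ATP added at 5 mM. Purified HIV-1 RT at 30–100 pM acts on a plate-bound DNA primer with a 5′-A12-(GTCA)5-3′ template. dATP, dGTP, dCTP and BrdUTP at 1.0 μM each. Incubation 180 min at 33°C. BrdUMP incorporation read via anti-BrdU-AP at 405 nm after NaOH dehybridization. IC50 from seven inhibitor concentrations, at least two experiments in duplicate.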

Experiment [11] is described as follows: Inhibition of HIV1 reverse transcriptase 75I/77L/116Y/151M/184V mutant in presence of 5 mM ATP by heteropolymeric DNA polymerase assay. Further details: species or system Human immunodeficiency virus 1. Summed up: as §4
A short description of experiment [12]: Inhibition of HIV1 reverse transcriptase 41L/69S-SG/210W/215Y mutant in presence of 5'-A12-(GTCA)5-3' by heteropolymeric DNA polymerase assay.
A short description of experiment [13]: Inhibition of HIV1 reverse transcriptase wild type HXB2(a) in presence of 5 mM ATP by heteropolymeric DNA polymerase assay. Further details: species or system Human immunodeficiency virus 1. In short, it runs like this: as §3
Experiment [14] can be described thus: Inhibition of HIV1 reverse transcriptase 184V mutant in presence of 5 mM ATP by heteropolymeric DNA polymerase assay. Further details: species or system Human immunodeficiency virus 1. Summed up:
as §4

Experiment [15] can be described thus: Inhibition of HIV1 reverse transcriptase 75I/77L/116Y/151M mutant in presence of 5 mM ATP by heteropolymeric DNA polymerase assay. More on the design: species or system Human immunodeficiency virus 1. Summed up:
as §4

Experiment [16] in a line: Inhibition of HIV1 reverse transcriptase wild type HXB2(a) in presence of 5'-A12-(GTCA)5-3' by heteropolymeric DNA polymerase assay. More on the design: species or system Human immunodeficiency virus 1. Summed up:
(§5)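 Heteropolymeric DNA assay containing 5 mM ATP on the 5′-A12-(GTCA)5 template, with each dNTP (BrdUTP in place of TTP) at 1 μM or, in the modified version, 20 μM. HEPES 50 mM pH 7.3, MgCl2 10 mM, 33°C for 180 min, then NaOH step and anti-BrdU-AP readout at 405 nm. Mean IC50 from at least two runs in duplicate.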

For experiment [17], the target named is T1, Human immunodeficiency virus type 1 reverse transcriptase. Put plainly: Inhibition of HIV1 pNL4-3 reverse transcriptase wild type pNL4-3 in presence of 5 mM ATP by heteropolymeric DNA polymerase assay. Summed up:
as §3

Experiment [18] can be described thus: Inhibition of HIV1 reverse transcriptase 41L/69S-SG/210W/215Y mutant in presence of 5 mM ATP by heteropolymeric DNA polymerase assay. Further details: species or system Human immunodeficiency virus 1. In short, it runs like this:
as §4

Experiment [19] concerns the target T1, Human immunodeficiency virus type 1 reverse transcriptase. Put plainly: Inhibition of HIV1 LAI reverse transcriptase wild type LAI by heteropolymeric DNA polymerase assay. In short, it runs like this:
as §1

Experiment [20] is described as follows: Inhibition of HIV1 reverse transcriptase wild type HXB2(b) by heteropolymeric DNA polymerase assay. Further details: species or system Human immunodeficiency virus 1. In short, it runs like this:
as §1

The nature of experiment [21]: Inhibition of HIV1 reverse transcriptase wild type HXB2(a) in presence of 1 uM dNTP by heteropolymeric DNA polymerase assay. More on the design: species or system Human immunodeficiency virus 1. In short, it runs like this: as §5
Experiment [22] is described as follows: Inhibition of HIV1 pNL4-3 reverse transcriptase 115F mutant in presence of 5 mM ATP by heteropolymeric DNA polymerase assay. Further details: species or system Human immunodeficiency virus 1. Summed up: as §4
A short description of experiment [23]: Inhibition of HIV1 reverse transcriptase 41L/69S-SG/210W/215Y mutant by heteropolymeric DNA polymerase assay. Further details: species or system Human immunodeficiency virus 1. Summed up:
as §2

Experiment [24] is described as follows: Inhibition of HIV1 reverse transcriptase 41L/67N/70R/184V/210W/215Y mutant in presence of 5 mM ATP by heteropolymeric DNA polymerase assay. Further details: species or system Human immunodeficiency virus 1. Summed up: as §4

As to `Cc1cn([C@H]2CO[C@@H](COP(=O)(O)OP(=O)(O)OP(=O)(O)O)O2)c(=O)[nH]c1=O`, the IC50 was 0.1 µM in experiment [1]; 0.84 µM in experiment [2]; 2.4 µM in experiment [3]; 2.1 µM in experiment [4]; 0.19 µM in experiment [5]; 7.1 µM in [6]. The IC50 was 0.38 µM in [7]; 0.08 µM in [8]; 0.18 µM in experiment [9]; 0.75 µM in [10]; 15 µM in [11]; 1.6 µM in [12]. The IC50 is 0.38 µM in experiment [13]; 0.5 µM in experiment [14]; 6.1 µM in [15]; 0.38 µM in experiment [16]; 0.3 µM in [17]; 1.6 µM in [18]. Moreover, the IC50 stood at 0.11 µM in [19]; 0.12 µM in experiment [20]; 0.38 µM in [21]; 0.2 µM in experiment [22]; 0.11 µM in experiment [23]; 0.7 µM in [24].

On to `Cc1cn([C@H]2C[C@H](N=[N+]=[N-])[C@@H](COP(=O)(O)OP(=O)(O)OP(=O)(O)O)O2)c(=O)[nH]c1=O` [ZIDOVUDINE TRIPHOSPHATE], for which the IC50 in experiment [1] was 0.13 µM; in [2], 2.5 µM; in experiment [3] it was 16 µM; in [4], 5.1 µM; in experiment [5], 0.3 µM; in experiment [6] it was 10.6 µM. The IC50 in experiment [7] turned out to be 0.48 µM; in [8], 0.13 µM; in experiment [9], 0.25 µM; in [10] it was 0.61 µM; in [11], 22 µM; in experiment [12], 4.4 µM. Besides, the IC50 in experiment [13] worked out at 0.46 µM; in [14], 0.52 µM; in experiment [15] it was 9 µM; in experiment [16] it was 0.46 µM; in experiment [17], 0.42 µM; in experiment [18], 4.4 µM. Besides, the IC50 was 0.08 µM in experiment [19]; 0.2 µM in experiment [20]; 0.46 µM in experiment [21]; 0.55 µM in experiment [22]; 0.16 µM in [23]; 0.9 µM in experiment [24].

Take `C[C@H](Cn1cnc2c(N)ncnc21)OCP(=O)(O)OP(=O)(O)OP(=O)(O)O`: the IC50 in experiment [1] is 1.2 µM; in experiment [2] it was 10.5 µM; in [3] it was 49 µM; in experiment [4], 8 µM; in experiment [5] it was 1.3 µM; in experiment [6], 2.9 µM. Further, the IC50 came out at 3.2 µM in experiment [7]; 1.1 µM in [8]; 2.2 µM in experiment [9]; 21 µM in [10]; 4.6 µM in [11]; 24 µM in experiment [12]. The IC50 stood at 3.3 µM in experiment [13]; 2.3 µM in experiment [14]; 11 µM in experiment [15]; 3.3 µM in [16]; 4 µM in experiment [17]; 24 µM in [18]. Moreover, the IC50 was determined as 0.55 µM in experiment [19]; 3.3 µM in [21]; 3.7 µM in experiment [22]; 3.7 µM in experiment [23]; 5.9 µM in experiment [24].
